The record followed here is ChEMBL document CHEMBL3352174, “Identification of a New RXRα Antagonist Targeting the Coregulator-Binding Site” (ACS Med Chem Lett, 2014).

Experiment [1] has as its target T1, Retinoic acid receptor RXR-alpha (Homo sapiens) (UniProt P19793).
T1 sequence (whole entry): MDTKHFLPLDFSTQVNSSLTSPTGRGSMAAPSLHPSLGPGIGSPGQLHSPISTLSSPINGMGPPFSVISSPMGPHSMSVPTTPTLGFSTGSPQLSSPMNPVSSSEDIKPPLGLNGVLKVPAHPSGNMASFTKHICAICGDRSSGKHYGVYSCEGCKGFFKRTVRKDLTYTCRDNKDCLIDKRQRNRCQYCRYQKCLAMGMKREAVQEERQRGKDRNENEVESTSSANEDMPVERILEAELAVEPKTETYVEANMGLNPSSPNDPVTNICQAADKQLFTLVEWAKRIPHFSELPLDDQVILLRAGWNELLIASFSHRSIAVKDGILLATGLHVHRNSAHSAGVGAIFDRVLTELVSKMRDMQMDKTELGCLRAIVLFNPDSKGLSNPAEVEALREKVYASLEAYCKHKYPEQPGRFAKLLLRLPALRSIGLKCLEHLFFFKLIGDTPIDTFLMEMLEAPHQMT
The experiment is described as follows: Antagonist activity against RXRalpha in human pancreatic cancer cells assessed as inhibition of AKT phosphorylation at 5 and 10 uM after 24 hrs by Western blotting method. The format is cell-based. Conditions: Cancer cell lines. On the technique in general: Immunoblotting shows a protein as a band on a membrane.

Experiment [2] has as its target T2, Peroxisome proliferator-activated receptor gamma (Homo sapiens) (UniProt P37231).
T2 sequence (whole entry): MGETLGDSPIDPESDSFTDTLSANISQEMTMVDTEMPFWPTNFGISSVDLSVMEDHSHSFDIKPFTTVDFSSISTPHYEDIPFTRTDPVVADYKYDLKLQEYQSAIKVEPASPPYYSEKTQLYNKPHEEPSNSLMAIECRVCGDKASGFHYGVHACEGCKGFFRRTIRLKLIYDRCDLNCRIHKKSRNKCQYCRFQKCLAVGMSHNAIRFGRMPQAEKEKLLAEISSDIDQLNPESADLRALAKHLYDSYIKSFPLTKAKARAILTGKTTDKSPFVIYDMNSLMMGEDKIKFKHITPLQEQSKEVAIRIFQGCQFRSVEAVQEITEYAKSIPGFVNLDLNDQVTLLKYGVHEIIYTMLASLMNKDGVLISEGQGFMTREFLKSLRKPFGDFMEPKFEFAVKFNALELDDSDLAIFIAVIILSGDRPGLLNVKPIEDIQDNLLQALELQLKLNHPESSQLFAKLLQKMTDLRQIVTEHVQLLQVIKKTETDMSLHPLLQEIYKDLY
In words: Antagonist activity against PPARgamma ligand binding domain (unknown origin) expressed in human MCF7 cells assessed as inhibition of ROS-induced receptor transactivation at 10 uM after 18 hrs by luciferase reporter gene based mammalian one-hybrid assay. The format is cell-based. (Reporter assays use an easily measured gene product as a stand-in for the process of interest.)

The test system of the next experiment is A549. The experiment is described as follows: Induction of apoptosis in human A549 cells assessed as PARP cleavage at 5 and 10 uM by immunoblotting method. The format is functional, cell-based. The method in brief: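 A549 or HepG2 cells were treated with compound for 24 h, with or without subsequent TNFα (20 ng/mL) for 30 min. Lysates were immunoblotted for PARP cleavage as the apoptosis marker. One of three to five similar experiments shown.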

Experiment [3] addresses T3, Retinoic acid receptor RXR-alpha (Homo sapiens, UniProt P19793).
T3 sequence (P19793 whole entry): T1 sequence (whole entry)
In words: Antagonist activity against Myc-tagged RXRalpha ligand binding domain (unknown origin) expressed in human HEK293T cells assessed as inhibition of 9-cis-RA-induced receptor transactivation after 18 hrs by luciferase reporter gene based mammalian one-hybrid assay. The format is cell-based, HEK-293T. The gist of the method: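 HEK293T cells co-transfected with pG5-Luc and pBind-RXRα-LBD. […] Luciferase reporter activity measured. Mean ± SD.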

In experiment [4] the target is T4, Oxysterols receptor LXR-alpha (Homo sapiens) (UniProt Q13133).
T4 sequence (whole entry): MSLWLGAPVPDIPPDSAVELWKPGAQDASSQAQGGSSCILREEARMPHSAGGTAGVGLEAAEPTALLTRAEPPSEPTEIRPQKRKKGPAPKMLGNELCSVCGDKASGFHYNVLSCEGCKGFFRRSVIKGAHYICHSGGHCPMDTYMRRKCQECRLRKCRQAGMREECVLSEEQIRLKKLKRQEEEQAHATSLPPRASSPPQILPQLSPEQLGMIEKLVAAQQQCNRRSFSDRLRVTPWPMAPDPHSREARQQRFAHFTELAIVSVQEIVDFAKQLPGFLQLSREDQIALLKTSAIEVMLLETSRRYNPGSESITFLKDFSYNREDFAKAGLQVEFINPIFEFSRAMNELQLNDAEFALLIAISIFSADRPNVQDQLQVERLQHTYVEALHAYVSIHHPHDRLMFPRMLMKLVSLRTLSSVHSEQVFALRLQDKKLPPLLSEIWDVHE
In words: Antagonist activity against LXRalpha ligand binding domain (unknown origin) expressed in human MCF7 cells assessed as inhibition of T09-induced receptor transactivation at 10 uM after 18 hrs by luciferase reporter gene based mammalian one-hybrid assay. It counts as cell-based.

The target of experiment [5] is T5, Retinoic acid receptor gamma (Homo sapiens) (UniProt P13631).
T5 sequence (whole entry): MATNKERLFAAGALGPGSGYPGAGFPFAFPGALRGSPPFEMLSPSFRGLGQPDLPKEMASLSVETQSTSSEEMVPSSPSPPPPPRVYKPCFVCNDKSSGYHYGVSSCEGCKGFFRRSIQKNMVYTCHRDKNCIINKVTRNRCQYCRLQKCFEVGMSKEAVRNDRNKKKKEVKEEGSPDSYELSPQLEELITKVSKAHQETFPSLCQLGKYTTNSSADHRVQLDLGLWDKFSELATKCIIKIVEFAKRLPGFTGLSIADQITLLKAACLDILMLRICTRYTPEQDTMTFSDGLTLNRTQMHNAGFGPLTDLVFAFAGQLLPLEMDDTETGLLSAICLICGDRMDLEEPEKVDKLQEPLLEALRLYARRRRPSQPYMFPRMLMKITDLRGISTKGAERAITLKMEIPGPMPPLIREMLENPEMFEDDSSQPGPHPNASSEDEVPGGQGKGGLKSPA
In words: Antagonist activity against RARgamma ligand binding domain (unknown origin) expressed in human MCF7 cells assessed as inhibition of ATRA-induced receptor transactivation at 10 uM after 18 hrs by luciferase reporter gene based mammalian one-hybrid assay. The format is cell-based. The method in brief: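 MCF-7 cells co-transfected with pG5-Luc and the pBind-LBD fusion: Nur77, RARγ or ER. Agonists were all-trans-RA 10⁻⁷ M for RARγ and Nur77, and propyl pyrazole triol 10 μM for ER. Compound at 10 μM for 18 h. Dual-luciferase read-out normalized to Renilla. Mean ± SD.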

Experiment [6] deals with Retinoic acid receptor RXR-alpha/oxysterols receptor LXR-alpha (Homo sapiens) (UniProt P19793+Q13133). The experiment is described as follows: Antagonist activity against RXRalpha/LXRalpha ligand binding domain (unknown origin) expressed in human HEK293T cells assessed as inhibition of 9-cis-RA/T09-induced receptor transactivation at 2 and 10 uM after 18 hrs by luciferase reporter gene based mammalian one-hybrid assay. The format is cell-based. Conditions: HEK-293T.

pIC50: −log10 of the molar value. Active and inactive are the calls of the source. The calls are words filed in the database; no cut-off is given here.

One may read the pIC50 as the negative decadic logarithm of the IC50, by convention in mol/L. In the case of `Cc1cc(=O)oc2c(/C=N/NC(=O)CSc3nc4ccccc4s3)c(O)ccc12`, the inhibition result in experiment [1], in experiment [2], in experiment [4] and in experiment [5] was “Active” each time. Moreover, in the experiment on A549, the outcome was Active. Also, the pIC50 in experiment [3] was 5.61. Further, the inhibition entry in experiment [6] is “inactive”.
